This passage reports cytotoxicity results from ChEMBL document CHEMBL4513216, “Probing the Open Global Health Chemical Diversity Library for Multistage-Active Starting Points for Next-Generation Antimalarials” (ACS Infect Dis, 2020).

The data set in a line: Toxicity liver stage against HepG2, at 10uM. In kind it is cell-based. More on the design: test concentration 10 uM, cell line HepG2-A16-CD81EGFP. As to conditions: human, HepG2-A16-CD81EGFP cells; read-out: INHIBITION
An outline of the steps:
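Uninfected HepG2-A16-CD81EGFP cells, 3 × 10^3 per well, 1536-well, plated on prespotted compound at 10 μM final, parasite-free screening media added to match infected plates; puromycin 10 μM positive, DMSO 0.5% negative; run in parallel with 48 h PbLuc assay at 37 °C, 5% CO2; viability by CellTiter-Glo luminescence, normalized to controls.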
As for `FC(F)(F)c1ccc2nc([C@H]3CCN(C4CCOCC4)C3)[nH]c2c1`, the cytotoxicity at 10 µM is 0.354%.
Then `CNC(=O)c1nc(COc2ccc3c(c2)OCO3)no1`, with 2.03%; and `COc1ccc(-c2c(C(C)C)nn3c(=N)c(C#N)n[nH]c23)cc1`, with -12.2%; and `Cn1nc(C(=O)NCc2ccc(Cl)cc2)c2c1CCS(=O)(=O)C2`, with 5.01%.
For `Cc1nc(N2CCC(C)CC2)ncc1-c1cc(O)nc(N2CCCC2)n1`, the cytotoxicity at 10 µM amounted to 9.82%.
The same measure for `Cn1nc(C(=O)NC2CCCCC2)cc1NC(=O)C1CC1`: -3.97%; for `Cc1nn(C)c(C)c1CN(C)S(=O)(=O)c1c(C)n[nH]c1C`: -2.32%; for `Cc1cc(C)nc(N2CCCC(C)(c3[nH]ncc3C(=O)N(C)C)C2)n1` (stereo not drawn): 7.42%.
The same measure for `Cn1ccnc1C(O)c1ccccc1N1CCN(Cc2ccsc2)CC1` (stereo not drawn): 3.19%; for `NCc1cnn(-c2ccccc2C(=O)NCc2ccccn2)c1`: -19.9%; for `O=C(NC1CC1)C1CCc2nnc(C3CC3)n21` (stereo not drawn): 11.2%.
Turning to `CC(C)(C)C(=O)N1CCC2(CNS(=O)(=O)c3cnccc3O2)C1` (stereo not drawn), the cytotoxicity at 10 µM was determined as 10.2%.
Turning to `Cc1cc(C)cc(OCCNC(=O)C(C)Sc2nncn2C)c1` (stereo not drawn), the cytotoxicity at 10 µM is -46.3%.
In the case of `CCc1ccc2c(c1)C(CCNC(=O)Cc1ccc(F)cc1)C(=O)N2` (stereo not drawn), the cytotoxicity at 10 µM is -44.3%.
On to `CS(=O)(=O)CCC(=O)Nc1nccn1Cc1ccccc1Cl`, for which the cytotoxicity at 10 µM was -5.98%.
The same measure for `Cn1cc(NC(=O)c2cccc(-n3cnnn3)c2)cn1`: 5.39%; for `N#CC1COCCN1C(=O)c1ccc2cc[nH]c2c1` (stereo not drawn): 7.75%; for `CC(C)(NCCCOc1ccc(C#N)cc1)c1nccs1`: -0.476%.
The same measure for `CCOc1nnc(CN2CCN(CCOC)CC2)s1`: -12.1%; for `CCc1ccc(N2CCC(NS(=O)(=O)N(CC)CC)CC2)cc1`: 0.243%.
For the molecule `Cc1noc(C)c1CN(C)C(=O)NC(C)Cc1ccco1` (stereo not drawn), the cytotoxicity at 10 µM is 11.3%.
Take `CC1COCCN1C(=O)c1cnccn1` (stereo not drawn): the cytotoxicity at 10 µM is -4.36%.
As to `Cc1nn(C)c(Cl)c1C1CCCN1CC(=O)NC1CCCC1` (stereo not drawn), the cytotoxicity at 10 µM was -3.78%.
Consider `CCc1nsc(N2CCCN(C(=O)COc3ccccc3)CC2)n1`, for which the cytotoxicity at 10 µM was -1.74%.
In the case of `CC(=O)c1cccc(NC(=O)CN2CCCC(C3OCCO3)C2)c1` (stereo not drawn), the cytotoxicity at 10 µM is -3.28%.
With `CN(CC(=O)Nc1cccnc1)CC1CCCN1c1cccnn1` (stereo not drawn), the cytotoxicity at 10 µM was 2.66%.
`CN(C1CCc2ccccc2C1)S(C)(=O)=O` (stereo not drawn): the cytotoxicity at 10 µM is -3.78%.
As to `CCOCCOC(C)C(=O)NCc1cn2cc(Cl)ccc2n1` (stereo not drawn), the cytotoxicity at 10 µM came out at 8.82%.
`Cc1ncsc1C(=O)N1CCN(CCC(C)C)CC1`: the cytotoxicity at 10 µM was found to be 9.34%.
`Cc1cccc(CC(=O)N2CCOCC2c2c(C)n[nH]c2C)c1` (stereo not drawn): the cytotoxicity at 10 µM was found to be 9.18%.
With `CC(C)(C)Cc1nnc(NCc2ccsc2)o1`, the cytotoxicity at 10 µM is -5.36%.
Regarding `CCCc1cc(N2CCCC2Cn2nc(C)nc2C)n2ncnc2n1` (stereo not drawn), the cytotoxicity at 10 µM was -0.82%.
Regarding `O=C(Nc1ccc(CC(=O)N2CCSCC2)cc1)NC1CC1`, the cytotoxicity at 10 µM was -2.42%.
On to `CC(C)c1ccc(CCC(=O)N(C)C2CCN(C)C2=O)cc1` (stereo not drawn), for which the cytotoxicity at 10 µM was -7.79%.
With `Cn1cc(Br)cc(NC(=O)Cc2cccs2)c1=O`, the cytotoxicity at 10 µM is 2.14%.
For the molecule `O=C(NCCNc1cnccn1)c1scnc1Cl`, the cytotoxicity at 10 µM amounted to 8.11%.
As for `COc1cccc(OCC(=O)N(C)c2cccnc2)c1`, the cytotoxicity at 10 µM was -2.66%.
Take `CN(CC(F)(F)F)C(=O)CNC(=O)N1CCCC(N(C)C)C1` (stereo not drawn): the cytotoxicity at 10 µM is -7.91%.
As to `Cc1cc(C(N)=O)c2c(Br)cccc2n1`, the cytotoxicity at 10 µM stood at 1.09%.
The same measure for `COC(=O)CN(C)Cc1cc(Br)cs1`: -2.45%.
Then `Cc1nc(NC(=O)OC(C)(C)C)sc1C#N`, with -10%; and `COc1cccc(C(O)CN2CCN(C(=O)c3ccsc3)CC2)c1` (stereo not drawn), with -48.1%; and `N#CCCCN1CCCC1Cc1ccccc1` (stereo not drawn), with -45.4%.
As for `O=C(CCc1ccc(F)cc1)NCc1ccnc(NC2CC2)c1`, the cytotoxicity at 10 µM was -8.78%.
As to `CC1CN(Cc2cccc(C#N)c2)CCN1c1ccc2nncn2n1` (stereo not drawn), the cytotoxicity at 10 µM was 9.56%.
Then `CNC(=O)c1cnc(/C=C/c2cc(OC)c(OC)c(OC)c2)s1`, with -15.5%.
Take `CN(Cc1ccc(C#N)cc1)Cc1noc(C(C)(C)C)n1`: the cytotoxicity at 10 µM was -2.09%.
For `Cc1cnn(CC(C)NCc2nc(-c3ccco3)no2)c1` (stereo not drawn), the cytotoxicity at 10 µM was -16%.
Consider `CO[C@@H]1CO[C@@]2(CCCN(C(=O)C3CC=CC3)C2)C1`, for which the cytotoxicity at 10 µM is -105%.
The same measure for `CCN1CCC2(CC1)CC(CC(=O)N(C)C)c1ccc(F)cc12` (stereo not drawn): -98.6%; for `O=C(C1CCOCC1)N1C[C@H]2CCC[C@@]2(COCc2ccccn2)C1`: -112%; for `O=C(c1cccs1)N1CCc2ncnc(C3CCOC3)c2CC1` (stereo not drawn): -85.4%.
The same measure for `Cc1cccc(C)c1Oc1ncccc1CNC(=O)C1COC(=O)N1` (stereo not drawn): -4.65%.
Then `O[C@@H]1CN(CC2CC2)CC[C@H]1N1CCN(c2ccccc2F)CC1`, with -50.3%; and `CC1(C)CNC(=O)c2nc(CCN3CCC(O)CC3)[nH]c2C1`, with -10.4%; and `CNc1nc(N2CCN(Cc3ccsc3)C(CCO)C2)nc2c1CCC2` (stereo not drawn), with 3.96%.
As to `CC1(C)CC(C(=O)N2CCC3(CCC(=O)N(C4CC4)C3)CC2)CCO1` (stereo not drawn), the cytotoxicity at 10 µM was 0.868%.
Take `Cc1cnc(-n2cnnc2)c(-c2cccc3c2CCNC3)c1`: the cytotoxicity at 10 µM stood at 17.7%.
The same measure for `CN(C)c1cnn(CC(=O)N2CCN(c3ccccc3)CC2)c(=O)c1`: -13.8%.
For `CCc1nn(C)c(Cl)c1CN1CCCC2(CC1)CN(C)C(=O)O2` (stereo not drawn), the cytotoxicity at 10 µM came out at 5.63%.
For the molecule `CCc1nc(N2CCN(c3ncccc3C#N)CC2)c2cnn(C)c2n1`, the cytotoxicity at 10 µM was found to be 10.8%.
Take `Cc1nc(C2CCCNC2)cc(N2CCc3nc(N)sc3C2)n1` (stereo not drawn): the cytotoxicity at 10 µM is -47.4%.
`CCCN1CCN(Cc2cccc(OC)c2)[C@H]2CS(=O)(=O)C[C@H]21`: the cytotoxicity at 10 µM is -8.15%.
The same measure for `CC[C@H](Nc1nc(C(C)C)nc2c1cnn2C)c1ccccc1`: -47.5%; for `Cc1c[nH]c(C(=O)N2CCn3nc(C(=O)NC4CC4)cc3C2)n1`: -2.66%.
The same measure for `CCCC1(NC(=O)C(c2ccc(F)cc2)N(C)C)CC1` (stereo not drawn): -37.1%; for `Cc1cc(C(F)(F)F)cc(N2C[C@@H](CN3CCOCC3)[C@@H](CO)C2)n1`: -6.02%; for `CCc1noc(CN(CC)C(=O)C2CC(=O)N(Cc3ccncc3)C2)n1` (stereo not drawn): 18.2%.
With `c1ccc2c(CC3CN(Cc4nccs4)CCO3)cccc2c1` (stereo not drawn), the cytotoxicity at 10 µM turned out to be 1.31%.
As for `CCc1nc2c(c(NC3CCC3)n1)CCN(C(=O)CO)CC2`, the cytotoxicity at 10 µM came out at 5.42%.
For `CCOCc1nc2c(c(NC(CC)c3cccnc3)n1)CCNCC2` (stereo not drawn), the cytotoxicity at 10 µM was -4.28%.
`Cn1cccc1C(=O)N1CCC2(CCCN(CC3CCC3)C2=O)C1` (stereo not drawn): the cytotoxicity at 10 µM is -2.6%.
With `COc1ccc(C(=O)N2CCCCC2c2ccccn2)c(OC)n1` (stereo not drawn), the cytotoxicity at 10 µM is -0.649%.
With `COc1ccc(-n2ncc(C(C)NC3CCSCC3)c2C)cc1` (stereo not drawn), the cytotoxicity at 10 µM was -4.57%.
On to `CCN(CC)C(=O)[C@@H]1C[C@@H](n2cc(-c3cccc(OC)c3)nn2)CN1`, for which the cytotoxicity at 10 µM was -5.98%.
`Cc1ccc(-c2ncc(C(=O)N3CCCC(CCN)C3)c(O)n2)cc1` (stereo not drawn): the cytotoxicity at 10 µM is -7.98%.
`COC(=O)CCc1c(C)nc2cc(O)nn2c1C`: the cytotoxicity at 10 µM was -7.18%.
Consider `CCN(C(=O)Nc1cccnc1OC)C1CC1`, for which the cytotoxicity at 10 µM is -9.11%.
With `CC(C)n1ncc2cc(NC(=O)N3CCC(N4CCCC4)C3)cnc21` (stereo not drawn), the cytotoxicity at 10 µM is -8.58%.
For the molecule `CN(Cc1nc(C2CC2)no1)C1CCCN(c2cccnn2)C1` (stereo not drawn), the cytotoxicity at 10 µM was -6.62%.
In the case of `CC(C)CCC(=O)NC(C)c1nnc2n1CCCCC2` (stereo not drawn), the cytotoxicity at 10 µM is -7.76%.
As for `Cc1nc(CN2CCCC2c2ccsc2)nc2ccccc12` (stereo not drawn), the cytotoxicity at 10 µM came out at 0.89%.
Take `COCCC(=O)N1CCc2c(CNc3ncccn3)cncc2C1`: the cytotoxicity at 10 µM amounted to 9.05%.
Take `CCC(CN1CCCC1)NC(=O)C1(c2cccc(F)c2)CC1` (stereo not drawn): the cytotoxicity at 10 µM was -5.72%.
For the molecule `OCC1CCC2(CC1)CN(Cc1ccccc1F)Cc1ccccc1O2` (stereo not drawn), the cytotoxicity at 10 µM turned out to be 3.68%.
Regarding `Cc1cccc(CN(Cc2ccc(C)o2)C2CC(C)(C)NC(C)(C)C2)n1`, the cytotoxicity at 10 µM was -2.42%.
With `CN(C)C(=O)[C@H]1C[C@H]2OCC[C@H]2N(Cc2ccc(F)cc2)C1`, the cytotoxicity at 10 µM is -76.1%.
As to `Cc1cccc(CN2CCc3ncnc(-c4ccsc4)c3CC2)n1`, the cytotoxicity at 10 µM was -78.2%.
For the molecule `CC1c2ncc(CN3CCN(C)CC3)n2CCN1Cc1ccccn1` (stereo not drawn), the cytotoxicity at 10 µM is -0.23%.
Turning to `O=C(NC1CCC1)[C@@H]1CCO[C@@H]2CCN(CCc3ccccc3)C[C@H]21`, the cytotoxicity at 10 µM is -7.24%.
For `O=C(NCc1ccccc1)c1nc2c(o1)CN(C(=O)c1cccnc1)C2`, the cytotoxicity at 10 µM was -76.9%.
On to `Cn1ccc(CN2CCCC23CCN(Cc2ccccc2F)CC3)n1`, for which the cytotoxicity at 10 µM was -104%.
The same measure for `O=C(N1CCOCC1)[C@@]12CCO[C@@H]1CCN(CC1CCCC1)C2`: -0.385%; for `CCOCC1CN(Cc2cnn(C)c2)Cc2c1cnn2CC` (stereo not drawn): -83.4%; for `Cc1cccc(CN2CCCC3(CCN(CC4CCCO4)CC3)C2)n1` (stereo not drawn): -121%.
Turning to `Cn1ncc2c1CN(Cc1cccnc1)CC2COCC1CC1` (stereo not drawn), the cytotoxicity at 10 µM is -10.7%.
In the case of `COCCN1CCOCC2(C1)CN(C(=O)c1conc1C)CCO2` (stereo not drawn), the cytotoxicity at 10 µM worked out at 7.1%.
Take `CN(C)c1ccc(CN2C[C@@H]3CC[C@H]2CN(C2CCOCC2)C3)cn1`: the cytotoxicity at 10 µM is -3.62%.
